Assay outcomes from PubChem BioAssay.
A selection: hits, their analogues and other compounds. The true share with any hit is near 2.2%.
rRNA inh HTS = selective bacterial rRNA inhibition in E. coli; E. coli WT GFP vs humanized-ribosome RFP mutants, fluorescence, 24 h; hits give low values; DMSO median 0, no signal -100; GFP signal change (wild-type ribosome), % (concentration not given with the values); 350,000 compounds, 1.6% hits; AID 720706;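 active = significant combined selectivity score with lowered wild-type GFP, culture density cut under 30%, mutant RFP and density less affected; inactive = any of these conditions unmet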
SUMO Mot1 rescue = inhibitors of SUMOylation pathway: yeast Mot1-301 growth rescue | S. cerevisiae Mot1-301 growth rescue, ATP luminescence, 38.5C; percent above DMSO median, 100 means doubled | growth rescue, % at 18.8 µM | 320,000 compounds, 1% hits | AID 2716;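 active = every valid replicate shows activation above 250% relative to neutral control wells; inactive = the rest, any valid replicate at or below 250%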;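 note: OY570 slx delta 5 strain wells were the positive control but not used for scaling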
PglD inh = inhibitors of Campylobacter jejuni PglD acetyltransferase. purified PglD enzyme, DTNB colorimetric CoA detection. inhibition, % at 12.5 µM. 360,000 compounds, 0.098% hits; in the data active = inhibition above about 16%, passing the limit was not always enough
Yeast superoxide = yeast age-related superoxide inhibition as caloric restriction mimetic; superoxide response (% of plate mean), % at 10 µM; 330,000 compounds, 0.18% hits; S. cerevisiae aged cells, superoxide DHE fluorescence; hits give low values; AID 2690;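 active = superoxide response under a set limit, about three screen SD below normal, cut at about 65% in these data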;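 note: yeast aged for seven days with compound at 30 °C before DHE staining; 100% = average MFI of all compound-treated wells on the plate with controls excluded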
Cneo AK release = Cryptococcus neoformans lysis via adenylate kinase release | C. neoformans lysis, adenylate kinase release luminescence, 4 h; normalised: neutral wells 0, clomiphene wells 100 | lysis activity, % at 15 µM | 360,000 compounds, 0.2% hits;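 active = mean lysis activity across replicates of at least 80%, whatever share of replicates individually reach that level; inactive = mean lysis activity below 80%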
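Test system: log-phase Cryptococcus neoformans yeast cells; Quantity: yeast cell density of 5 × 10^6 cells/mL; Buffer or medium: YPD; Doses: single compound concentration per well; Timing: 4 h at 37 °C static, read 1 h later; Measured by: AK luminescence; Read-out basis: lysis from increased AK signal; Control set: Clomiphene as positive control.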
Mot1 SUMO dose = inhibits SUMO pathway, affecting Mot1-301 yeast growth | AID 493004 | S. cerevisiae Mot1-301 galactose growth, ATP luminescence, 24 h; -100 = growth of slx-deleted rescue strain | shares compounds with SUMO Mot1 rescue | growth activity, percent, % at 42 µM | 2,300 tested, under 10 active;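 active = Signal drops as the depositor expects, and the fitted half-maximal dose is no more than ten times the top valid tested dose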;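 note: more negative values mean stronger growth rescue toward the control strain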
Starred values were filed as active, the others as inactive.

What do the screens show for `Cc1ccc(SC[C@H](C)CN2CC[C@H](C)CCC2=O)cc1`?
rRNA inh HTS: -10; SUMO Mot1 rescue: 460*; PglD inh: -2; Yeast superoxide: 100; Cneo AK release: 1; Mot1 SUMO dose: 0

Results for COc1cccc(NC(=O)N[C@H]2CC[C@H](CC(=O)N3CCCCC3)O[C@@H]2CO)c1 ?
rRNA inh HTS: 4; PglD inh: 3; Cneo AK release: -11

Results for CC(C)CC(NC(=O)C(CC(C)C)NC(=O)OC(C)(C)C)C(N)=O (stereo not given) ?
SUMO Mot1 rescue: 7; Yeast superoxide: 84

How did Cc1ccc(NC(=O)CN(C)S(=O)(=O)c2cccc3cccnc23)cc1C do in these assays?
rRNA inh HTS: 2; SUMO Mot1 rescue: 1; PglD inh: 0; Yeast superoxide: 89; Cneo AK release: -6

What do the screens show for `CNC(=O)C[C@@H]1CC[C@H]2[C@@H](COc3ccc(NC(=O)c4cccs4)cc3C(=O)N2C)O1`?
rRNA inh HTS: 5; PglD inh: 1; Cneo AK release: 3

What do the screens show for `O=C(COc1ccc(F)cc1Cl)N(Cc1nnc(-c2ccccc2Cl)o1)C1CC1`?
rRNA inh HTS: -39; SUMO Mot1 rescue: 510*; PglD inh: -5; Yeast superoxide: 97; Cneo AK release: 1; Mot1 SUMO dose: 0

Results for C=C(C)C(=O)Nc1cccnc1Oc1ccc(F)cc1F ?
rRNA inh HTS: 0; SUMO Mot1 rescue: active; Yeast superoxide: 103; Mot1 SUMO dose: 1

How did Cc1nn(-c2ccccc2)c(N)c1N=Nc1cccc(S(=O)(=O)N2CCOCC2)c1 do in these assays?
rRNA inh HTS: 5; SUMO Mot1 rescue: 387*; PglD inh: -5; Yeast superoxide: 93; Cneo AK release: -1; Mot1 SUMO dose: -1

Results for CN(C)c1ccc(NS(=O)(=O)c2cccc(Cl)c2)cc1 ?
SUMO Mot1 rescue: 733*; PglD inh: -7; Yeast superoxide: 107; Cneo AK release: 3; Mot1 SUMO dose: 0

Results for CSC[C@H](NC(=O)COc1cc2c(c3oc(=O)c(C)c(C)c13)CCC(C)(C)O2)C(=O)O ?
rRNA inh HTS: -2; SUMO Mot1 rescue: -5; PglD inh: -5; Yeast superoxide: 91; Cneo AK release: 1

What do the screens show for `Cc1ccc(NS(=O)(=O)c2c(C)[nH]c(C)c2C(=O)N2CCCCC2)c(Cl)c1`?
rRNA inh HTS: 2; SUMO Mot1 rescue: 477*; PglD inh: 1; Yeast superoxide: 97; Cneo AK release: 1; Mot1 SUMO dose: 0

What do the screens show for `CCCCCc1cc(=O)oc2c(C(CCN3CCCCC3)c3ccc(OC)cc3)c(OC)cc(OC)c12` (stereo not given)?
rRNA inh HTS: -56; SUMO Mot1 rescue: -13; PglD inh: -5; Yeast superoxide: 98; Cneo AK release: 0

What do the screens show for `O=C(Nc1ccc(Cl)cc1Cl)c1cccc(N2C(=O)C=CC2=O)c1`?
SUMO Mot1 rescue: 550*; PglD inh: 2; Yeast superoxide: 72; Cneo AK release: -6; Mot1 SUMO dose: -3

Results for C[C@@H]1CCCCO[C@@H](CN(C)S(=O)(=O)c2cccs2)[C@@H](C)CN([C@H](C)CO)C(=O)c2cc(N(C)C)ccc2O1 ?
rRNA inh HTS: -1; PglD inh: 0; Cneo AK release: -4

What do the screens show for `CC(C)(C)n1nnnc1C(c1cccnc1)N1CCN(c2cccc(C(F)(F)F)c2)CC1` (stereo not given)?
SUMO Mot1 rescue: 46; PglD inh: -3; Yeast superoxide: 94; Cneo AK release: -1

What do the screens show for `COc1ccc(CNC(=O)CN(C)S(=O)(=O)c2ccc(Br)s2)cc1`?
rRNA inh HTS: -4; SUMO Mot1 rescue: -7; PglD inh: 1; Yeast superoxide: 109; Cneo AK release: -1

What do the screens show for `CCCNC(=O)C[C@H]1CC[C@@H]2[C@@H](COc3ccc(NC(=O)c4cccc(C(F)(F)F)c4)cc3C(=O)N2C)O1`?
rRNA inh HTS: -1; PglD inh: 0; Cneo AK release: -1

What do the screens show for `CCn1c(-c2ccccc2)c(C(=O)CC#N)c2ccccc21`?
rRNA inh HTS: 1; SUMO Mot1 rescue: 373*; PglD inh: -2; Yeast superoxide: 105; Cneo AK release: 0; Mot1 SUMO dose: 0
